What was measured:
[1] = Mean peak APTT value was evaluated on rats by intracolonic instillation of a 25% aqueous propylene glycol solution of heparin (25 mg/kg) and compound (50 mg/kg).; type: functional, Rattus norvegicus
[2] = HPLC capacity factor (k') (artificial membrane chromatography); type: ADME
Outline: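 Immobilized artificial membrane (IAM) column; mobile phase 10 mM sodium phosphate pH 6.4 in 25% aqueous propylene glycol, 2 mL/min. Samples at 100 µg/mL in mobile phase, UV detection 220 nm, KI as void marker. k' of each compound divided by mean k' of a reference standard injected before and after each set of five compounds; reported as relative k' (log for comparisons).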

| SMILES | Log relative k' [2] | Mean peak APTT [1] |
| --- | --- | --- |
| O=C(O)CCCCCCCNC(=O)c1cccs1 | 0.9 | 22 |
| O=C(O)CCCCCCCNC(=O)C/C=C/c1ccccc1 | 0.7 | 73 |
| O=C(O)CCCCCCCNC(=O)c1ccccn1 | -0.52 | 23 |
| O=C(O)CCCCCCCNC(=O)c1cccnc1O | 0.9 | 22 |
| O=C(O)CCCCCCCNC(=O)c1ccccc1 | 0.09 | 21 |
| O=C(O)CCCCCCCNC(=O)c1ccc(O)cc1 | -0.04 | 27 |
| O=C(O)CCCCCCCNC(=O)c1cc(O)cc(O)c1 | -0.06 | 20 |
| O=C(O)CCCCCCCNC(=O)c1ccc([N+](=O)[O-])cc1O | 1.11 | 36 |
| COc1ccccc1C(=O)NCCCCCCCC(=O)O | 0.33 | 26 |
| O=C(O)CCCCCCCNC(=O)c1ccc(I)cc1 | 0.97 | 23 |
| O=C(O)CCCCCCCNC(=O)c1ccccc1Cl | 0.18 | 23 |
| Cc1ccc(C(=O)NCCCCCCCC(=O)O)c(O)c1 | 1.05 | 37 |
| O=C(O)CCCCCCCNC(=O)c1cccc(O)c1 | 0 | 23 |
| O=C(O)CCCCCCCNC(=O)c1ccccc1F | 0.11 | 25 |
| O=C(O)CCCCCCCNC(=O)c1cc2ccccc2cc1O | 1.7 | 71 |
| O=C(O)CCCCCCCCCCCNC(=O)C/C=C/c1ccccc1 | 2.29 | 41 |
| O=C(O)CCCCCCCNC(=O)c1ccc(Br)cc1 | 0.76 | 60 |
| O=C(O)CCCCCCCNC(=O)c1ccc(Cl)cc1O | 1.43 | 94 |
| O=C(O)CCCCCCCCCCCNC(=O)c1ccccc1O | 2.32 | 44 |
| O=C(O)CCCCCCCNC(=O)c1cc(O)ccc1O | 0.51 | 25 |
| O=C(O)CCCCCCCNC(=O)c1ccc(F)cc1 | 0.23 | 31 |
| Cc1cccc(C(=O)NCCCCCCCC(=O)O)c1O | 1.23 | 27 |
| O=C(O)CCCCCCCNC(=O)c1cc2ccccc2oc1=O | 0.81 | 34 |
| O=C(O)CCCCCCCNC(=O)c1c(O)cccc1O | 1.12 | 42 |

| SMILES | Log relative k' [2] | Mean peak APTT [1] |
| --- | --- | --- |
| O=C(O)CCCCCCCNC(=O)c1cccc(F)c1 | 0.29 | 35 |
| O=C(O)CCCCCCCCNC(=O)c1ccccc1O | 1.04 | 163 |
| COc1ccc(C(=O)NCCCCCCCC(=O)O)c(O)c1 | 0.92 | 76 |
| O=C(O)CCCCCCCNC(=O)c1ccccc1C(=O)O | -1 | 23 |
| O=C(O)CCCCCCCCCNC(=O)c1ccccc1O | 1.43 | 153 |
| O=C(O)CCCCCCNC(=O)C/C=C/c1ccccc1 | 0.36 | 39 |
| O=C(O)CCCCCCCCCCNC(=O)c1ccc2ccccc2c1O | > 2.5 | 26 |
| Nc1ccccc1C(=O)NCCCCCCCC(=O)O | 0.02 | 24 |
| O=C(O)CCCCCCNC(=O)c1ccccc1O | 0.37 | 56 |
| O=C(O)CCCCCCCNC(=O)C1CCCCC1 | 0.15 | 34 |
| O=C(O)CCCCCCCNC(=O)c1cc([N+](=O)[O-])ccc1Cl | 0.25 | 23 |
| O=C(O)CCCCCCCNC(=O)c1c(F)c(F)c(F)c(F)c1F | 0.41 | 22 |
| O=C(O)CCCCCCCNC(=O)c1ccc(Cl)cc1 | 0.65 | 37 |
| Cc1ccc(O)c(C(=O)NCCCCCCCC(=O)O)c1 | 1.03 | 56 |
| O=C(O)CCCCCNC(=O)c1ccccc1O | 0.04 | 24 |
| O=C(O)CCCCCCCCCCNC(=O)c1ccccc1O | 1.88 | 51 |
| O=C(O)CCCCCCCNC(=O)c1ccccc1Br | 0.24 | 21 |
| O=C(O)CCCCCCCNC(=O)c1cc(Cl)ccc1O | 0.81 | 56 |
| COc1ccccc1C(=O)NCCCCCC(=O)O | -0.47 | 27 |
| O=C(O)CCCCCCCNC(=O)Cc1ccccc1O | 0.12 | 21 |
| O=C(O)CCCCCCCNC(=O)c1cc(I)ccc1O | 1.72 | 32 |
| O=C(O)CCCCCCCNC(=O)c1ccc2ccccc2c1O | 2.1 | 31 |
| O=C(O)CCCCCCCNC(=O)c1ccccc1O [SALCAPROZIC ACID] | 0.68 | 125 |

The next lines start with results.

| Log relative k' [2] | SMILES | Mean peak APTT [1] |
| --- | --- | --- |
| 0.23 | O=C(O)CCCCCCCNC(=O)c1c(F)cccc1Cl | 23 |
| 0.26 | O=C(O)CCCCCNC(=O)c1ccc(Cl)cc1O | 40 |
| 0.45 | Cc1ccccc1C(=O)NCCCCCCCC(=O)O | 25 |
| 1.05 | O=C(O)CCCCCCCNC(=O)c1cccc(I)c1 | 39 |
| 0.46 | O=C(O)CCCCCCCNC(=O)c1cccc(O)c1O | – |
| -0.41 | O=C(O)CCCNC(=O)c1ccccc1O | 25 |
| -0.28 | O=C(O)CCCCCCCNC(=O)C1CCCN1 (stereo not given) | 25 |
| 1.54 | O=C(O)CCCCCCCNC(=O)c1cc(Br)ccc1O | 111 |
| 0.65 | O=C(O)CCCCCCCNC(=O)c1ccc(O)cc1O | 37 |
| 0.69 | O=C(O)CCCCCCCCNC(=O)C/C=C/c1ccccc1 | 140 |
| 0.94 | O=C(O)CCCCCCCNC(=O)c1ccc(Cl)c([N+](=O)[O-])c1 | 34 |
| -0.18 | O=C(O)CCCCNC(=O)c1ccccc1O | 26 |
| 0.89 | COc1ccccc1/C=C/CC(=O)NCCCCCCCCC(=O)O | 56 |
| 0.79 | COc1cc(Cl)ccc1C(=O)NCCCCCCCC(=O)O | 75 |
| -0.53 | O=C(O)CCCCCCCNC(=O)c1cccnc1Cl | 30 |
| 0.44 | O=C(O)CCCCCCCNC(=O)c1ccc([N+](=O)[O-])cc1 | 33 |
| -0.64 | O=C(O)CCCCCCCNC(=O)c1ccccc1OC(F)(F)F | 23 |
| 0.35 | O=C(O)CCCCCCCNC(=O)c1ccccc1I | 22 |
| -0.63 | O=C(O)CCNC(=O)c1ccccc1O | 22 |
| -0.55 | COc1cc([N+](=O)[O-])ccc1C(=O)NCCCCCCCC(=O)O | 25 |
| -0.68 | O=C(O)CNC(=O)c1ccccc1O [SALICYLURIC ACID] | 28 |

— ChEMBL document CHEMBL1131318, “Synthesis and evaluation of compounds that facilitate the gastrointestinal absorption of heparin” (J Med Chem, 1998)
